Reference: ChEMBL document CHEMBL4354873, “Rationally Designed Small-Molecule Inhibitors Targeting an Unconventional Pocket on the TLR8 Protein-Protein Interface” (J Med Chem, 2020)
Activity calls are given as the source filed them. No cut-off for these calls is given here.

Tests used:
[1] = biological target: T1, Toll-like receptor 8 (Homo sapiens) (UniProt Q9NR97); assay: Inhibition of R848 binding to human TLR8 ectodomain at 50 uM by isothermal titration calorimetry
T1 sequence (whole entry): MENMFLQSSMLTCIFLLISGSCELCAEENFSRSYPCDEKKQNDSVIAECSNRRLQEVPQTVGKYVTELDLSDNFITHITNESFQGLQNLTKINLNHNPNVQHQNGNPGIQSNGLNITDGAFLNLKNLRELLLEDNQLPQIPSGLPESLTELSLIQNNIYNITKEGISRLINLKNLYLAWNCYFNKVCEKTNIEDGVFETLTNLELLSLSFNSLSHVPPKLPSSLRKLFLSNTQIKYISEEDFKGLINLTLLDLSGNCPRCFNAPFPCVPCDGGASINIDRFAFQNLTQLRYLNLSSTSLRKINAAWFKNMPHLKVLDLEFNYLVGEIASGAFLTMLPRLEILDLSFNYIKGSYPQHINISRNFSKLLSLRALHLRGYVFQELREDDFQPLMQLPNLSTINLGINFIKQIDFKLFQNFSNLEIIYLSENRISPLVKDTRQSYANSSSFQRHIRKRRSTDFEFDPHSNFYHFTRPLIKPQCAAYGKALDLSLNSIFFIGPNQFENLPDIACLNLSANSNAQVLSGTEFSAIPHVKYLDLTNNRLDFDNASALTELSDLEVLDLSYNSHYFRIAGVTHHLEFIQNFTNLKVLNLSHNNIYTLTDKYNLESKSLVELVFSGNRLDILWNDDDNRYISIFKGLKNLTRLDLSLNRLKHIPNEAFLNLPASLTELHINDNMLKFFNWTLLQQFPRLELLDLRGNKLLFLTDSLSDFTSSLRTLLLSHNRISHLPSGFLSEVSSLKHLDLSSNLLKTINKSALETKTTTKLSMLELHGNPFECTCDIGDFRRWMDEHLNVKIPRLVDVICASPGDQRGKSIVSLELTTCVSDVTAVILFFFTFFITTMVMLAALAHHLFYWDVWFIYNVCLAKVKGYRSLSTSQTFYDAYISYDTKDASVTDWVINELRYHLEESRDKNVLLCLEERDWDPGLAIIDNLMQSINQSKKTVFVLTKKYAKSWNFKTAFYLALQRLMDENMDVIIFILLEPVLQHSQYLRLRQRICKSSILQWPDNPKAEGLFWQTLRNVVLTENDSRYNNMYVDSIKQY

[2] = Cytotoxicity against HEK-Blue cells expressing human TLR8 assessed as reduction in cell viability up to 100 uM measured after 24 hrs by CCK8 assay; assay type: cell-based
Method in brief: (§1)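 CCK-8 viability: compounds incubated 24 h at 37 °C with HEK-Blue TLR8 cells (4 × 10⁴ cells/well) or PBMCs (3 × 10⁶ cells/mL). CCK-8 was added at 1:10 for up to 2 h, then absorbance read at 450 nm. Values normalized to untreated cells as 100% survival.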

[3] = biological target: T1, Toll-like receptor 8 (Homo sapiens); assay: Inhibition of human TLR8 expressed in HEK-Blue cells assessed as inhibition of R848-induced NF-kappaB activation at 20 uM measured after 24 hrs by quanti-blue based SEAP reporter gene assay; assay type: cell-based
Method in brief: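 HEK-Blue SEAP format: 4 × 10⁴ cells/well in DMEM with ligand plus compound, 24 h at 37 °C. Supernatant mixed with QUANTI-Blue up to 1 h, then A620 read. Ligands: Pam3CSK4 100 ng/mL (TLR1/2), Pam2CSK4 100 ng/mL (TLR2/6), poly(I:C) 5 µg/mL (TLR3), LPS 20 ng/mL (TLR4), flagellin 50 ng/mL (TLR5), R848 1 µg/mL (TLR7), R848 2 µg/mL (TLR8), ODN2006 0.5 µM (TLR9). Mean ± s.d.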

[4] = biological target: T1, Toll-like receptor 8 (Homo sapiens); assay: Inhibition of TLR8 in human monocytes assessed as reduction in R848-induced TNFalpha production measured after 24 hrs by ELISA; assay type: cell-based
Method in brief: (§2)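 Human monocyte cell lines in RPMI 1640 with 10% FBS and 0.05 mM 2-mercaptoethanol, 1 × 10⁶/well, 24 h. After PBS washes, fresh RPMI added with R848 1 µg/mL and varying compound concentrations for 24 h. Supernatant TNF-α, IL-6 and IL-1β measured by ELISA.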

[5] = biological target: T1, Toll-like receptor 8 (Homo sapiens); assay: Inhibition of TLR8 in human monocytes assessed as reduction in R848-induced IL6 production measured after 24 hrs by ELISA; assay type: cell-based; method in brief: as §2
[6] = biological target: T1, Toll-like receptor 8 (Homo sapiens); assay: Inhibition of TLR8 in human monocytes assessed as reduction in R848-induced IL1beta production measured after 24 hrs by ELISA; assay type: cell-based; method in brief: as §2
PBMC = assay: Cytotoxicity against rheumatoid arthritis patient-derived PBMC assessed as reduction in cell viability up to 80 uM measured after 24 hrs by CCK8 assay; assay type: cell-based; details: human; method in brief: as §1
[7] = biological target: T1, Toll-like receptor 8 (Homo sapiens); assay: Inhibition of TLR8 in rheumatoid arthritis patient-derived PBMC assessed as reduction in spontaneous TNFalpha production measured after 24 hrs by ELISA

CSc1nnc(CCCO)n1-c1cc(C)c(C)c(C)c1
inhibition [1]: Active | Activity [2]: Non-Toxic | inhibition [3]: Active | inhibition [4]: Dose-dependent effect | inhibition [5]: Dose-dependent effect | inhibition [6]: Dose-dependent effect | Activity (PBMC): Non-Toxic | inhibition [7]: Dose-dependent effect
